Data: ChEMBL document CHEMBL1131289, “2-Nitrophenylcarbamoyl-(S)-prolyl-(S)-3-(2-naphthyl)alanyl-N-benzyl-N - methylamide (SDZ NKT 343), a potent human NK1 tachykinin receptor antagonist with good oral analgesic activity in chronic pain models” (J Med Chem, 1998)
pIC50, pKi: −log10 of the molar value.

Assays:
Cavia porcellus [1] = assay: In vivo inhibition of hyperalgesia at 30 mg/kg po dose and 3h after dosing in guinea pig; format: functional
In short: (§1)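 Guinea pigs got 1% carrageenan (100 μL) intraplantar in one hind paw. Mechanical hyperalgesia was read 24 h later, before dosing. Compound was given orally at 30 mg/kg in 10% DMSO in 1% tragacanth or as a microemulsion. Readings were taken at intervals up to 6 h, and the value is percentage reversal of predose hyperalgesia.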

Substance-P receptor [2] = molecular target: Substance-P receptor (Homo sapiens, UniProt P25103); assay: In vitro binding affinity towards Tachykinin receptor 1 by measuring its ability to displace [3H]SP (0.6 nM) binding to membranes from Cos-7 cells transiently transfected with the hNK-1R; format: cell membranes
Substance-P receptor [3] = molecular target: T1, Substance-P receptor (Cavia porcellus, UniProt P30547); assay: Tachykinin receptor 1 antagonistic activity as inhibition of contractions evoked by 4 nM [Sar9,Met(O2)11]-SP in guinea pig ileum; format: functional, tissue-based
In short: (§2)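 Guinea pig ileum contracted by [Sar9Met(O2)11]SP (4.0 nM), repeated at least five times until stable. Antagonist added 2 min before agonist; at least three concentrations, each tested three times. IC50 read from log10 concentration–response curve; mean ± SEM of three separate experiments.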

Cavia porcellus [4] = species on record: Cavia porcellus; assay: The effective dose of compound used to inhibit 30% of hyperalgesia in guinea pig; format: functional
In short: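 Hyperalgesia was induced in guinea pigs with intraplantar 1% carrageenan (100 μL) in one hind paw. Mechanical hyperalgesia was assessed 24 h later, then oral doses were given in 10% DMSO/1% tragacanth or a microemulsion. ED30, the dose giving 30% inhibition of hyperalgesia, was taken from dose–response data 3 h after dosing (n = 3).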

Substance-P receptor [5] = molecular target: T1, Substance-P receptor; assay: Tested for Tachykinin receptor 1 […] activity by measuring its ability to inhibit contractions evoked by [Sar9,Met(O2)11]-SP (4 nM) in guinea pig ileum; format: functional, tissue-based; in short: as §2
Cavia porcellus [6] = assay: The compound was evaluated for its %inhibition of hyperalgesia at 30 mg/kg po dose and 1 hr after dosing; format: functional; in short: as §1

Chain of Substance-P receptor (Homo sapiens, UniProt P25103) (P25103 whole entry): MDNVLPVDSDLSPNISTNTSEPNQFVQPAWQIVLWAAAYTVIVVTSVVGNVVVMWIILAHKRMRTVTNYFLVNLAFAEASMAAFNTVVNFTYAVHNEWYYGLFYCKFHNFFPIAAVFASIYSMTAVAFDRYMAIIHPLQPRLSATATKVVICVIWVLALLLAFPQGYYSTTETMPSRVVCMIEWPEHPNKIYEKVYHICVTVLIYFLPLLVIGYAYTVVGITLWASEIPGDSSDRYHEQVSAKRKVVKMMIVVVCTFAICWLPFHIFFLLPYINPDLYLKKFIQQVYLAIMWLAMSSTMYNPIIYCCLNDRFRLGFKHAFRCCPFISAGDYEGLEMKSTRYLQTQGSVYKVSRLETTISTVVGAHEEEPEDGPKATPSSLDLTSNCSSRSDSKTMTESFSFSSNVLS
T1 sequence (P30547 whole entry): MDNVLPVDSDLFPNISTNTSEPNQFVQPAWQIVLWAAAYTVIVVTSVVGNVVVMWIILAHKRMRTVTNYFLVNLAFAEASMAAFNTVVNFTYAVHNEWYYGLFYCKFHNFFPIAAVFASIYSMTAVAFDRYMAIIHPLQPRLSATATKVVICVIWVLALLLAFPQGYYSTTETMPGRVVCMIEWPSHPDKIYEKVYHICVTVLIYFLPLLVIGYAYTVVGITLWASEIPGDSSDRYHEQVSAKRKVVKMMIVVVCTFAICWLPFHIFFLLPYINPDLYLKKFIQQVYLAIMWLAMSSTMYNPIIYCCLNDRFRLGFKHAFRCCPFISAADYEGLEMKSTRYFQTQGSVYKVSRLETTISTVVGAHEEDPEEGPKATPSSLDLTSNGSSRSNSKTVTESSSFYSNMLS

COCc1ccccc1NC(=O)N1CCC[C@H]1C(=O)N[C@@H](Cc1ccc2ccccc2c1)C(=O)N(C)Cc1ccccc1
inhibition in vivo at 30 mg/kg (Cavia porcellus [1]): 67%
pKi (Substance-P receptor [2]): 9.00
pIC50 (Substance-P receptor [3]): 8.92
ED30 (Cavia porcellus [4]): 1.2 mg/kg

CN(Cc1ccccc1)C(=O)[C@H](Cc1ccc2ccccc2c1)NC(=O)[C@@H]1CCCN1C(=N)NCc1ccccc1Cl
pKi (Substance-P receptor [2]): 9.30

CN(Cc1cc(C(F)(F)F)cc(C(F)(F)F)c1)C(=O)[C@H](Cc1ccccc1)NC(=O)[C@@H]1CCCN1C(=S)NCc1ccccc1Cl
pKi (Substance-P receptor [2]): 7.57

CN(Cc1ccccc1)C(=O)[C@H](Cc1ccc2ccccc2c1)NC(=O)[C@@H]1CCCN1C(=O)Nc1ccccc1F
pKi (Substance-P receptor [2]): 8.46

CN(Cc1ccccc1)C(=O)[C@H](Cc1ccc2ccccc2c1)NC(=O)[C@@H]1CCCN1C(=O)Nc1cccc(C(N)=O)c1
pKi (Substance-P receptor [2]): 8.30

CN(Cc1ccccc1)C(=O)[C@H](Cc1cccc2ccccc12)NC(=O)[C@@H]1CCCN1/C(S)=N/Cc1ccccc1Cl
pKi (Substance-P receptor [2]): 7.86

CN(Cc1ccccc1)C(=O)[C@H](Cc1ccccc1)NC(=O)[C@@H]1CCCN1C(=O)NCc1ccccc1Cl
pIC50 (Substance-P receptor [2]): 6.23

CN(Cc1ccccc1)C(=O)[C@H](Cc1ccc2ccccc2c1)NC(=O)[C@@H]1CCCN1C(=O)NCc1ccccc1Cl
pKi (Substance-P receptor [2]): 8.64

CN(Cc1ccccc1)C(=O)[C@H](Cc1ccc2ccccc2c1)NC(=O)[C@@H]1CCCN1C(=O)Nc1cccc(F)c1
inhibition in vivo at 30 mg/kg (Cavia porcellus [1]): 10%
pKi (Substance-P receptor [2]): 9.15
pIC50 (Substance-P receptor [3]): 8.17

CN(Cc1ccccc1)C(=O)[C@H](Cc1ccc2ccccc2c1)NC(=O)[C@@H]1CCCN1C(=O)Nc1ccccc1C#N
inhibition in vivo at 30 mg/kg (Cavia porcellus [1]): 42%
pKi (Substance-P receptor [2]): 8.96
pIC50 (Substance-P receptor [3]): 9.00
ED30 (Cavia porcellus [4]): 2.1 mg/kg

CN(Cc1ccccc1)C(=O)[C@@H](Cc1ccccc1)NC(=O)[C@H]1CCCN1C(=S)Nc1ccccc1Cl
pIC50 (Substance-P receptor [2]): 5.49

CN(Cc1ccc2ccccc2c1)C(=O)[C@H](Cc1ccccc1)NC(=O)[C@@H]1CCCN1/C(S)=N/Cc1ccccc1Cl
pKi (Substance-P receptor [2]): 7.44

CN(CCc1ccccc1)C(=O)[C@H](Cc1ccccc1)NC(=O)[C@@H]1CCCN1C(=S)NCc1ccccc1Cl
pIC50 (Substance-P receptor [2]): 5.60

CC(=O)Nc1ccccc1NC(=O)N1CCC[C@H]1C(=O)N[C@@H](Cc1ccc2ccccc2c1)C(=O)N(C)Cc1ccccc1
pIC50 (Substance-P receptor [5]): 8.12

COC(=O)c1ccccc1NC(=O)N1CCC[C@H]1C(=O)N[C@@H](Cc1ccc2ccccc2c1)C(=O)N(C)Cc1ccccc1
pKi (Substance-P receptor [2]): 9.52
pIC50 (Substance-P receptor [3]): 8.22

CN(Cc1ccccc1)C(=O)[C@H](Cc1ccc2ccccc2c1)NC(=O)[C@@H]1CCCN1C(=O)Nc1ccc(F)cc1
pKi (Substance-P receptor [2]): 8.66
pIC50 (Substance-P receptor [3]): 7.76

CN(Cc1ccccc1)C(=O)[C@H](Cc1ccc2ccccc2c1)NC(=O)[C@@H]1CCCN1C(=O)Nc1ccccc1O
pKi (Substance-P receptor [2]): 8.59

CN(Cc1cccc2ccccc12)C(=O)[C@H](Cc1ccccc1)NC(=O)[C@@H]1CCCN1C(=S)NCc1ccccc1Cl
pKi (Substance-P receptor [2]): 7.77

CN(Cc1ccccc1)C(=O)[C@H](Cc1cn(C)c2ccccc12)NC(=O)[C@@H]1CCCN1/C(S)=N/Cc1ccccc1Cl
pKi (Substance-P receptor [2]): 8.33

CN(Cc1ccccc1)C(=O)[C@@H](NC(=O)[C@@H]1CCCN1C(=S)NCc1ccccc1Cl)C(c1ccccc1)c1ccccc1
pKi (Substance-P receptor [2]): 7.53

CN(Cc1ccccc1)C(=O)[C@H](Cc1ccccc1)NC(=O)[C@@H]1CCCN1/C(S)=N/Cc1ccccc1C(F)(F)F
pKi (Substance-P receptor [2]): 7.57

CN(Cc1ccccc1)C(=O)[C@H](Cc1ccc2ccccc2c1)NC(=O)[C@@H]1CCCN1C(=O)Nc1cccnc1
pKi (Substance-P receptor [2]): 8.17
inhibition in vivo at 30 mg/kg (Cavia porcellus [6]): 14%
pIC50 (Substance-P receptor [3]): 8.38

CN(Cc1ccccc1)C(=O)[C@H](Cc1ccccc1)NC(=O)[C@@H]1CCCN1/C(S)=N/Cc1c(Cl)cccc1Cl
pKi (Substance-P receptor [2]): 7.59

CNC(=O)c1ccccc1NC(=O)N1CCC[C@H]1C(=O)N[C@@H](Cc1ccc2ccccc2c1)C(=O)N(C)Cc1ccccc1
pKi (Substance-P receptor [2]): 8.42
pIC50 (Substance-P receptor [3]): 8.52

CN(Cc1ccccc1)C(=O)[C@H](Cc1ccccc1)N(C)C(=O)[C@@H]1CCCN1/C(S)=N/Cc1ccccc1Cl
pKi (Substance-P receptor [2]): 7.42

CN(Cc1ccccc1)C(=O)[C@H](CCc1ccccc1)NC(=O)[C@@H]1CCCN1/C(S)=N/Cc1ccccc1Cl
pIC50 (Substance-P receptor [2]): 6.69

O=C(NCCc1c[nH]c2ccccc12)[C@H](Cc1ccccc1)NC(=O)[C@@H]1CCCN1C(=S)NCc1ccccc1Cl
pIC50 (Substance-P receptor [2]): 5.43

CN(Cc1ccccc1)C(=O)[C@H](Cc1ccc2ccccc2c1)NC(=O)[C@@H]1CCCN1C(=O)Nc1ccccc1CO
pKi (Substance-P receptor [2]): 8.77

CN(CCc1c[nH]c2ccccc12)C(=O)[C@H](Cc1ccccc1)NC(=O)[C@@H]1CCCN1/C(S)=N/Cc1ccccc1Cl
pKi (Substance-P receptor [2]): 7.32

CN(Cc1ccccc1)C(=O)[C@H](Cc1ccc2ccccc2c1)NC(=O)[C@@H]1CCCN1C(=O)Nc1cccc([N+](=O)[O-])c1
pKi (Substance-P receptor [2]): 8.64

CN(Cc1ccccc1)C(=O)[C@H](Cc1c[nH]c2ccccc12)NC(=O)[C@@H]1CCCN1C(=S)NCc1ccccc1Cl
pKi (Substance-P receptor [2]): 7.78

CN(Cc1ccccc1)C(=O)[C@H](Cc1ccc2ccccc2c1)N(C)C(=O)[C@@H]1CCCN1C(=S)NCc1ccccc1Cl
pKi (Substance-P receptor [2]): 8.77

CN(Cc1ccccc1)C(=O)[C@H](Cc1ccc2ccccc2c1)NC(=O)[C@@H]1CCCN1C(=O)Nc1ccccc1
inhibition in vivo at 30 mg/kg (Cavia porcellus [1]): 26%
pKi (Substance-P receptor [2]): 9.06
pIC50 (Substance-P receptor [3]): 8.30

CN(Cc1ccccc1)C(=O)[C@H](Cc1ccccc1)NC(=O)[C@@H]1CCCN1C(=S)NCc1cc(C(F)(F)F)cc(C(F)(F)F)c1
pKi (Substance-P receptor [2]): 7.10

CN(Cc1ccccc1)C(=O)[C@H](Cc1ccc2ccccc2c1)NC(=O)[C@@H]1CCCN1C(=O)Nc1ccccc1N
pIC50 (Substance-P receptor [3]): 7.68

CN(Cc1ccccc1)C(=O)[C@H](Cc1ccc2ccccc2c1)NC(=O)[C@@H]1CCCN1C(=O)Nc1ccc(C#N)cc1
inhibition in vivo at 30 mg/kg (Cavia porcellus [1]): 32%
pKi (Substance-P receptor [2]): 8.96
pIC50 (Substance-P receptor [3]): 8.62

CN(Cc1ccccc1)C(=O)[C@H](Cc1ccccc1)NC(=O)[C@@H]1CCCN1C(=S)Nc1ccccc1 (single isomer, unassigned)
pKi (Substance-P receptor [2]): 7.10

CN(Cc1ccccc1)C(=O)[C@@H](Cc1ccccc1)NC(=O)[C@H]1CCCN1/C(S)=N/c1ccccc1Br
pIC50 (Substance-P receptor [2]): 6.00

CN(Cc1ccccc1)C(=O)[C@H](Cc1ccccc1)NC(=O)[C@@H]1CCCN1/C(S)=N/Cc1ccccc1[N+](=O)[O-]
pKi (Substance-P receptor [2]): 7.11

CN(Cc1ccccc1)C(=O)[C@H](Cc1ccccc1)NC(=O)[C@@H]1CCCN1C(=S)NCc1ccccc1Cl
pKi (Substance-P receptor [2]): 7.52

CN(Cc1ccncc1)C(=O)[C@H](Cc1ccccc1)NC(=O)[C@@H]1CCCN1C(=S)NCc1ccccc1Cl
pIC50 (Substance-P receptor [2]): 5.00

CN(Cc1ccccc1)C(=O)[C@H](Cc1ccccc1)NC(=O)[C@@H]1CCCN1C(=S)NCc1ccccc1F
pIC50 (Substance-P receptor [2]): 6.54

CN(C(=O)[C@H](Cc1ccccc1)NC(=O)[C@@H]1CCCN1C(=S)NCc1ccccc1Cl)c1ccccc1
pIC50 (Substance-P receptor [2]): 4.00

CN(Cc1ccccc1)C(=O)[C@H](Cc1ccc2ccccc2c1)NC(=O)[C@@H]1CCCN1C(=O)Nc1cccc(C#N)c1
inhibition in vivo at 30 mg/kg (Cavia porcellus [1]): 38%
pKi (Substance-P receptor [2]): 8.38
pIC50 (Substance-P receptor [3]): 8.59

CN(Cc1ccccc1)C(=O)[C@H](Cc1ccccc1)NC(=O)[C@@H]1CCCN1C(=S)NCc1ccccc1Br
pKi (Substance-P receptor [2]): 7.53

CN(C)C(=O)c1ccccc1NC(=O)N1CCC[C@H]1C(=O)N[C@@H](Cc1ccc2ccccc2c1)C(=O)N(C)Cc1ccccc1
pKi (Substance-P receptor [2]): 8.21

CN(Cc1ccccc1)C(=O)[C@H](Cc1ccc2ccccc2c1)NC(=O)[C@@H]1CCCN1C(=O)Nc1ccccc1C(F)(F)F
pKi (Substance-P receptor [2]): 7.74

CN(Cc1ccccc1)C(=O)[C@H](Cc1ccc(Cl)c(Cl)c1)NC(=O)[C@@H]1CCCN1/C(S)=N/Cc1ccccc1Cl
pKi (Substance-P receptor [2]): 8.30

CN(Cc1ccccc1)C(=O)[C@H](Cc1ccc2ccccc2c1)NC(=O)[C@@H]1CCCN1C(=O)Nc1ccccc1C(=O)O
pKi (Substance-P receptor [2]): 6.76

CN(Cc1ccccc1)C(=O)[C@H](Cc1ccccc1)NC(=O)[C@@H]1CCCN1C(=N)NCc1ccccc1Cl
pKi (Substance-P receptor [2]): 7.73

CN(Cc1ccccc1)C(=O)[C@H](Cc1ccc2ccccc2c1)NC(=O)[C@@H]1CCCN1C(=O)Nc1ccccc1C(N)=O
inhibition in vivo at 30 mg/kg (Cavia porcellus [1]): 35%
pKi (Substance-P receptor [2]): 9.10
pIC50 (Substance-P receptor [3]): 8.72
ED30 (Cavia porcellus [4]): 15.7 mg/kg

CN(Cc1ccccc1)C(=O)[C@H](Cc1ccc(-c2ccccc2)cc1)NC(=O)[C@@H]1CCCN1/C(S)=N/Cc1ccccc1Cl
pKi (Substance-P receptor [2]): 8.14

Cc1ccccc1C/N=C(\S)N1CCC[C@H]1C(=O)N[C@@H](Cc1ccccc1)C(=O)N(C)Cc1ccccc1
pIC50 (Substance-P receptor [2]): 6.39

CN(Cc1ccccc1)C(=O)[C@H](Cc1ccccc1)NC(=O)[C@@H]1CCCN1/C(S)=N/Cc1ccccc1
pKi (Substance-P receptor [2]): 6.00
